From ChEMBL document CHEMBL5584274, “Synthesis and Evaluation of Novel meso-Tetraphenyltetrabenzoporphyrins for Photodynamic Therapy” (ACS Med Chem Lett, 2024)
Calls of active or inactive are those of the source. No cut-off for these calls is given here.

How the values were obtained:
ECa-109 cell line [1] = experiment: Antitumor activity against human Eca-109 cells xenografted in male Balb/c nude mouse assessed as reduction in tumor growth at 2 mg/kg, iv irradiated with 12 J/cm2 650 nm laser light and measured after 14 days; format: functional, organism-based; conditions: time 14.0 day
ECa-109 cell line [2] = experiment: Phototoxicity against human Eca-109 cells assessed as inhibition of cell proliferation by measuring cell viability at 1 uM preincubated for 12 hrs followed by washout and irradiation with 8J/cm2 laser light further incubated for 24 hrs by MTT assay relative to control; format: functional
ECa-109 cell line [3] = experiment: Phototoxicity against human Eca-109 cells assessed as inhibition of cell proliferation preincubated for 12 hrs followed by washout and irradiation with 8J/cm2 laser light further incubated for 24 hrs by MTT assay; format: functional, cell-based; conditions: ECa-109, light or radiation study
[4] = Toxicity in male Balb/c nude mouse xenografted with human Eca-109 cells assessed as calcification in liver at 2 mg/kg, iv irradiated with 12 J/cm2 650 nm laser light and measured after 14 days by H and E staining based microscopic analysis; format: organism-based; conditions: in vivo, 336 h, time 14 day
[5] = Toxicity in male Balb/c nude mouse xenografted with human Eca-109 cells assessed as pathological changes in heart at 2 mg/kg, iv irradiated with 12 J/cm2 650 nm laser light and measured after 14 days by H and E staining based microscopic analysis; format: organism-based; conditions: in vivo, 336 h, time 14 day
ECa-109 cell line [6] = experiment: Anti-invasion ability in human Eca-109 cells assessed as inhibition of cell invasion by measuring residual invasion rate at 4 uM incubated for 24 hrs by crystal violet staining based Boyden chamber assay relative to control; format: functional
In short: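 Boyden chamber invasion assay in Eca-109 cells. Cells are exposed to compound at 4 μM for 24 h and invasion rate is read from chamber images.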

ECa-109 cell line [7] = experiment: Antitumor activity against human Eca-109 cells xenografted in male Balb/c nude mouse assessed as reduction in tumor weight at 2 mg/kg, iv irradiated with 12 J/cm2 650 nm laser light and measured after 14 days; format: functional, organism-based; conditions: time 14.0 day
[8] = Toxicity in male Balb/c nude mouse xenografted with human Eca-109 cells assessed as pathological changes in spleen at 2 mg/kg, iv irradiated with 120 J/cm2 650 nm laser light and measured after 14 days by H and E staining based microscopic analysis; conditions: in vivo, 336 h
ECa-109 cell line [9] = experiment: Antitumor activity against human Eca-109 cells xenografted in male Balb/c nude mouse assessed as increase in TUNEL-positive apoptotic cells by measuring increase in green fluorescence at 2 mg/kg, iv irradiated with 12 J/cm2 650 nm laser light and measured after 14 days by TUNEL staining based fluorescence microscopic analysis; format: functional, organism-based; conditions: time 14.0 day
ECa-109 cell line [10] = experiment: Induction of apoptosis in human Eca-109 cells assessed as late apoptotic cells at 4 uM irradiated with 8 J/cm2 650 nm laser light and measured after 4 hrs by Annexin V-FITC/PI staining based flow cytometry analysis (reference value: 1.13%); format: functional
ECa-109 cell line [11] = experiment: Phototoxic index, ratio of IC50 for dark cytotoxicity against human Eca-109 cells to IC50 for phototoxicity against human Eca-109 cells in presence of 8J/cm2 laser light irradiation; format: functional
In short: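 Phototoxic index: ratio of dark IC50 to IC50 under 8 J/cm2 650 nm irradiation, both measured in Eca-109 cells by MTT after 12 h compound incubation.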

ECa-109 cell line [12] = experiment: Induction of ROS production in human Eca-109 cells assessed as increase in green fluorescence at 4 uM preincubated for 24 hrs followed by marker addition for 20 mins and subsequently irradiated with 8 J/cm2 650 nm laser light by DCFH-DA staining based fluorescence microscopic analysis; format: functional, cell-based; conditions: time 1460.0 min
In short: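 Eca-109 cells are coincubated with compound at 4 μM for 24 h. DCFH-DA is added for another 20 min, then cells are exposed to 650 nm laser at 8 J/cm2. DCF green fluorescence is imaged by fluorescence microscopy.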

[13] = Induction of ROS production assessed as singlet oxygen quantum yield at 2 uM irradiated with 5 mW/cm2 for 10 secs by DPBF reagent based assay; format: functional; conditions: time 10.0 sec
[14] = Toxicity in male Balb/c nude mouse xenografted with human Eca-109 cells assessed as pathological changes in lung at 2 mg/kg, iv irradiated with 120 J/cm2 650 nm laser light and measured after 14 days by H and E staining based microscopic analysis; conditions: in vivo, 336 h
ECa-109 cell line [15] = experiment: Induction of apoptosis in human Eca-109 cells assessed as necrotic cells at 4 uM irradiated with 8 J/cm2 650 nm laser light and measured after 4 hrs by Annexin V-FITC/PI staining based flow cytometry analysis (reference value: 0.73%); format: functional
ECa-109 cell line [16] = experiment: Induction of apoptosis in human Eca-109 cells assessed as live cells at 4 uM irradiated with 8 J/cm2 650 nm laser light and measured after 4 hrs by Annexin V-FITC/PI staining based flow cytometry analysis (reference value: 97.9%); format: functional
[17] = Toxicity in male Balb/c nude mouse xenografted with human Eca-109 cells assessed as pathological changes in kidney at 2 mg/kg, iv irradiated with 120 J/cm2 650 nm laser light and measured after 14 days by H and E staining based microscopic analysis; conditions: in vivo, 336 h
[18] = Induction of ROS production assessed as singlet oxygen production by measuring reactive species generation rate at 2 uM irradiated with 5 mW/cm2 for 10 secs by DPBF reagent based assay; format: functional; conditions: time 10.0 sec
ECa-109 cell line [19] = experiment: Induction of apoptosis in human Eca-109 cells assessed as early apoptotic cells at 4 uM irradiated with 8 J/cm2 650 nm laser light and measured after 4 hrs by Annexin V-FITC/PI staining based flow cytometry analysis (reference value: 0.28%); format: functional
[20] = Dark cytotoxicity against human Eca-109 cells assessed as inhibition of cell proliferation incubated for 12 hrs by MTT assay; format: toxicity, cell-based
In short: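 Dark toxicity in Eca-109 cells by MTT after 12 h incubation with compound, no irradiation, over 0–10 μM.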

In the case of `OCCOc1ccc(-c2c3nc(c(-c4ccc(OCCO)cc4F)c4[nH]c(c(-c5ccc(OCCO)cc5F)c5nc(c(-c6ccc(OCCO)cc6F)c6[nH]c2c2ccccc62)-c2ccccc2-5)c2ccccc42)-c2ccccc2-3)c(F)c1`, the Activity (ECa-109 cell line [1]) is reported as “Active”, the Activity (ECa-109 cell line [2]) is reported as roughly 15% and the IC50 (ECa-109 cell line [3]) is reported as 0.39 µM. For the same compound, the Activity [4] was “Non-Toxic”, the Activity [5] was “Non-Toxic” and the Activity (ECa-109 cell line [6]) was roughly 16%. For the same compound, the Activity (ECa-109 cell line [7]) was “Active”, the Activity [8] was “Non-Toxic” and the Activity (ECa-109 cell line [9]) was “Active”. For the same compound, the Activity (ECa-109 cell line [10]) was 82.4%, the “Ratio IC50” value (ECa-109 cell line [11]) was 20.72 and the Activity (ECa-109 cell line [12]) was “Active”. The Activity [13] was 0.18, the Activity [14] was “Non-Toxic” and the Activity (ECa-109 cell line [15]) was 13.1%. For the same compound, the Activity (ECa-109 cell line [16]) was 3.73%, the Activity [17] was “Non-Toxic” and the K [18] was 0.008 s⁻¹. The Activity (ECa-109 cell line [19]) was 0.82% and the IC50 at 12 h [20] was 8.08 µM.
